Structures are written as SMILES. In brackets after ≈: the same amount, converted by molar mass. Activity calls are given as the source filed them. The rule behind the calls is not given here.

One compound from ChEMBL document CHEMBL1166014, “Targeting efflux pumps-In vitro investigations with acridone derivatives and identification of a lead molecule for MDR modulation” (Bioorg Med Chem, 2010) can be followed below.

In assay [1] the target is Multidrug resistance protein CDR1 (Candida albicans) (UniProt P43071). As to the kind of experiment: Modulation of CDR1-mediated rhodamine 6G accumulation in Candida albicans CAI4 assessed as inhibition of fungal growth at 800 ug/ml after 48 hrs by spot assay. Put shortly: (§1)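 Spot assay: CAI4 grown in YEPD at 30 °C (16 h primary, 5 h secondary), diluted in 0.9% saline and spotted as 10⁵–10⁰ cells on YEPD agar containing compound plus R6G; solvent (MeOH/DMSO 1:1) and YEPD-only control plates; growth scored after 48 h at 30 °C.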
Sequence of Multidrug resistance protein CDR1 (Candida albicans) (P43071 whole entry, looked up): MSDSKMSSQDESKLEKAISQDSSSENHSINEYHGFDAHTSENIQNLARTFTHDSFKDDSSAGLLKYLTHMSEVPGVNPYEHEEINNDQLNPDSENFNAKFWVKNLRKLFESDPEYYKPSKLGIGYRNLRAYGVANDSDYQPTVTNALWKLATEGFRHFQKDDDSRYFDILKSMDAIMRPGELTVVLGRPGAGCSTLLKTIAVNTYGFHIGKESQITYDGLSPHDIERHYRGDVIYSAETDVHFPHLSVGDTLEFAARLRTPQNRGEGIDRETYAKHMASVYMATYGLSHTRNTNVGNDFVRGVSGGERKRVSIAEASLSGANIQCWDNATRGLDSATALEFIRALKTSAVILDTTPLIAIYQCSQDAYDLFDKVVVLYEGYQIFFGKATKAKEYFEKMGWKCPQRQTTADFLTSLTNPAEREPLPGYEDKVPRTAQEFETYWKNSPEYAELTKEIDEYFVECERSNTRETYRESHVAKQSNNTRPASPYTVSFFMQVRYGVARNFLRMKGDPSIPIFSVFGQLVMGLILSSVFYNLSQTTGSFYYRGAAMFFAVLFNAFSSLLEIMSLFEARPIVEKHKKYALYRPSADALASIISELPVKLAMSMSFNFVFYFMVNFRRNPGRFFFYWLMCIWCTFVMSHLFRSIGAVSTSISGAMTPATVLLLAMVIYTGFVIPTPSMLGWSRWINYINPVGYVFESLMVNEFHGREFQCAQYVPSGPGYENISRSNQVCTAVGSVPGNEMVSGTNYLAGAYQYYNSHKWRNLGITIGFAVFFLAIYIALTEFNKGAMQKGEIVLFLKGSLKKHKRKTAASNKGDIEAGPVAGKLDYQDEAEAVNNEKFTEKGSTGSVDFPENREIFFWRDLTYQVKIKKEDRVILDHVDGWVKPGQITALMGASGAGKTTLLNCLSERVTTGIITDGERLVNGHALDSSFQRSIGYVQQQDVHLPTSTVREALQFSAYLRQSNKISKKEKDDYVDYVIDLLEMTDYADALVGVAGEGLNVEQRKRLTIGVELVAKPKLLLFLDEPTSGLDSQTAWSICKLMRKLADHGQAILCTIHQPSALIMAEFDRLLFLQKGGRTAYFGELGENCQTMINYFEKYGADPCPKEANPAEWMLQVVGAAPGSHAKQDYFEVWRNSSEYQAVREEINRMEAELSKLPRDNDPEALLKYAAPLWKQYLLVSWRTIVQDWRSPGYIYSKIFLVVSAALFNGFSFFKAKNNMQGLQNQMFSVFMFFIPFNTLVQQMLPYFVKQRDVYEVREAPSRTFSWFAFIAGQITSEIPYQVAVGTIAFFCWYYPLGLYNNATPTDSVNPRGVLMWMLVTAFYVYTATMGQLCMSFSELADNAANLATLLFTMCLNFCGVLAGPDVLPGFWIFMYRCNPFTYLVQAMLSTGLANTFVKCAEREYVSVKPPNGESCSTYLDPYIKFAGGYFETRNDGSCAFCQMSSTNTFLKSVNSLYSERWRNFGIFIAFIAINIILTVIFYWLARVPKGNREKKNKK

Assay [2] is described as follows: Binding affinity to P-gp at 5 uM after 30 mins by spectrophotometry. Summed up: (§2)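 P-gp vesicles from DC-3F/ADX MDR cells; basal MgATP hydrolysis measured by PK/LDH-coupled NADH oxidation (PEP, NADH), with non-specific ATPase inhibitor; vesicles 5 min at 37 °C, compound added (final 0.05, 0.5, 5 µM) 5 min, MgATP then 20 min at 37 °C; A340 read twice 20 min apart; triplicate; verapamil, vinblastine, progesterone references.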

The nature of assay [3]: Binding affinity to P-gp assessed as increase in basal protein activity at 0.5 uM after 30 mins by spectrophotometry. Summed up:
as §2

A short description of assay [4]: Binding affinity to P-gp assessed as increase in basal protein activity at 5 uM after 30 mins by spectrophotometry. Summed up:
as §2

In assay [5] the target is T1, Multidrug resistance protein CDR2 (Candida albicans (strain SC5314 / ATCC MYA-2876) (Yeast)) (UniProt P78595).
T1 sequence (whole entry): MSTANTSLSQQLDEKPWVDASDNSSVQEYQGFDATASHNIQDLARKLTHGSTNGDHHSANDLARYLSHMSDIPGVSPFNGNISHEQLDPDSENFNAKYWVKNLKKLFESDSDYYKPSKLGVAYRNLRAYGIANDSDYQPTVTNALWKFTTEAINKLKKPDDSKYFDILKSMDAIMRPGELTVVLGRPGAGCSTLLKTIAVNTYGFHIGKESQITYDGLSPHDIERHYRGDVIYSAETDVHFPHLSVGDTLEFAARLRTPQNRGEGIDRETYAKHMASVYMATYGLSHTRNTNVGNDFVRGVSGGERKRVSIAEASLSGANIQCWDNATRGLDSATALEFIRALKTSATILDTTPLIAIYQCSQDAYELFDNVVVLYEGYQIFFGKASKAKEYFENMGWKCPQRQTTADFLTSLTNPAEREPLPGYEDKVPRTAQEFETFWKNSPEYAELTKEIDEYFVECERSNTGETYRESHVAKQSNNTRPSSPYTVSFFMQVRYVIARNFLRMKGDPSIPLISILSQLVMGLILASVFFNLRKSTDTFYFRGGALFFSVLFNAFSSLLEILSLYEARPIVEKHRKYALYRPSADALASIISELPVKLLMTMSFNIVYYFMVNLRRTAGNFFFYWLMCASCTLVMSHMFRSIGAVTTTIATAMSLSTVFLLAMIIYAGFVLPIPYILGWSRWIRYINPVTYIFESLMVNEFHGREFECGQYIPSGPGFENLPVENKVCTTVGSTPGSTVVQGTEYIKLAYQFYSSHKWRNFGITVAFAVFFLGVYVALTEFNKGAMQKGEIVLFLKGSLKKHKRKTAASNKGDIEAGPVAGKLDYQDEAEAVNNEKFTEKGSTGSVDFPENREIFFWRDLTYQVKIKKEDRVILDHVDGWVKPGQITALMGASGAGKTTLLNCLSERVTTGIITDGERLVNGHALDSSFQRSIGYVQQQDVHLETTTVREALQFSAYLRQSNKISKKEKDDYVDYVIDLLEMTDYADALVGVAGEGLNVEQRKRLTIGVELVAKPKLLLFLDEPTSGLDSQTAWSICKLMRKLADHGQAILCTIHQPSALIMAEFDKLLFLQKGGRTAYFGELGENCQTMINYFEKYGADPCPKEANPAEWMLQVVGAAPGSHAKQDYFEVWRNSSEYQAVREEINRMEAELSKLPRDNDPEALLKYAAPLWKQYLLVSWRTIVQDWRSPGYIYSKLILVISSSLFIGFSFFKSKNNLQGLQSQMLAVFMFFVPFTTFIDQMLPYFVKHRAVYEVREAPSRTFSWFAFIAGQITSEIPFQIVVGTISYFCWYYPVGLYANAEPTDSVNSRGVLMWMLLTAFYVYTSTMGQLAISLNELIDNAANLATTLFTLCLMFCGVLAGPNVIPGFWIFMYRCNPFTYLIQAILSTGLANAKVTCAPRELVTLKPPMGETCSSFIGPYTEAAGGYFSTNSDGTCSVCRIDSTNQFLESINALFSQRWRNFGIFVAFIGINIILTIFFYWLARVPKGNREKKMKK
The assay is described as follows: Modulation of CDR2-mediated rhodamine 6G accumulation in Candida albicans CAI4 assessed as inhibition of fungal growth at 800 ug/ml after 48 hrs by spot assay. Summed up: as §1

For assay [6], the target named is Multidrug resistance protein CDR1 (Candida albicans) (UniProt P43071). The assay is described as follows: Inhibition of CDR1-mediated efflux of rhodamine 6G in Candida albicans CAI4 at 800 ug/ml up to 60 mins by spectrofluorimetry in presence of 2 mM 2-deoxyglucose treated for 2 hrs before compound addition. Summed up: (§3)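 C. albicans CAI4 secondary culture (YEPD, 30 °C, ~5 h) washed in PBS, 2% cell suspension de-energised with 2 mM 2-deoxyglucose on rocker 2 h; R6G loaded, cells pelleted, washed, resuspended in PBS with or without 2% glucose; compound at 800 µg/ml with MeOH/DMSO 1:1 solvent control; supernatant R6G fluorescence read (ex 529, em 553 nm) over time.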

The subject of assay [7] is Candida albicans. As to the kind of experiment: Antifungal activity at Candida albicans CAI4 after 48 hrs by ELISA. The class given is functional. The settings on record: CAI4, 48 h. Summed up: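 Broth microdilution; CAI4 streaked on YEPD, 30 °C 24 h; compounds serially diluted twofold in YEPD, solvent diluted alongside; growth control column; 30 °C 48 h; OD600 on plate reader; MIC80 = concentration giving 80% growth inhibition vs no-compound growth.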

Assay [8] deals with T1, Multidrug resistance protein CDR2 (Candida albicans (strain SC5314 / ATCC MYA-2876) (Yeast)). As to the kind of experiment: Inhibition of CDR2-mediated efflux of rhodamine 6G in Candida albicans CAI4 at 800 ug/ml up to 60 mins by spectrofluorimetry in presence of 2 mM 2-deoxyglucose treated for 2 hrs before compound addition. Summed up: as §3
Assay [9] deals with Candida albicans. As to the kind of experiment: Effect of membrane integrity of Candida albicans CAI4 at 800 ug/ml after 48 hrs by spot assay in presence of 300 ug/ml congo red. The class given is functional, organism-based. Put shortly: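 Spot assay on YEPD-agar plates containing compound (with Congo red or calcofluor white where applicable); solvent (MeOH/DMSO 1:1) and YEPD-only control plates; CAI4 primary culture 16 h, secondary 5 h at 30 °C from 4% inoculum, diluted in 0.9% saline; 10⁵ to 10⁰ cells spotted; 30 °C 48 h, growth scored.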

As to `O=C(O)c1cccc2c(=O)c3ccccc3n(CC(O)CN3CCCC3)c12` (centres undefined), the inhibition entry in [1], in assay [5], in [6] and in [8] was “Active” throughout. This compound also had an RBA in assay [2] of 2. For the same compound, the Activity in assay [3] worked out at 85%; in [4] it was 100%. The compound further had an MIC80 in assay [7] of 781 µg/mL (≈ 2130 µM). Also, in assay [9], the inhibition result was “inactive”.
